Results reported in ChEMBL document CHEMBL3259725, “Synthesis of stable aromatic and heteroaromatic sulfonyl-amidoximes and evaluation of their antioxidant and lipid peroxidation activity” (Eur J Med Chem, 2014).
Active and inactive are the calls of the source. The rule behind the calls is not given here.

Key:
Assay type in all cases: functional
[1] = system: Radical scavenging activity; assay: Antioxidant activity assessed as reduction of DPPH free radical formation at 100 uM after 20 mins relative to control; set-up: scale not given: the % may be the effect or the level left
Summary of the method: (§1)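 Compounds at a final 100 concentration were mixed with the stable radical DPPH, using ethanol as the control solution. Absorbance at 517 nm was read after 20 and 60 min at room temperature. Each assay was run at least in triplicate.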

[2] = Antioxidant activity assessed as inhibition of Fe3+/ascorbic acid-induced hydroxyl radical formation by measuring DMSO-induced formaldehyde production at 100 uM after 30 mins relative to control
Summary of the method: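 Hydroxyl radicals were generated by Fe3+/ascorbic acid in 50 mM phosphate buffer, pH 7.4, containing 0.1 mM EDTA and 33 mM DMSO, with compounds at 0.1 mM. Radical yield was measured as formaldehyde formed from DMSO oxidation, determined by the Nash method.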

[3] = system: Radical scavenging activity; assay: Antioxidant activity assessed as reduction of DPPH free radical formation at 100 uM after 60 mins relative to control; set-up: scale not given: the % may be the effect or the level left; summary of the method: as §1
[4] = Antioxidant activity assessed as inhibition of AAPH-induced linoleic acid peroxidation at 100 uM by UV spectrophotometric analysis relative to control
Summary of the method: (§2)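 Linoleic acid dispersion (16 mM stock) in 0.05 M phosphate buffer, pH 7.4, pre-equilibrated at 37 °C. Oxidation was started with AAPH (40 mM stock solution) as radical initiator, with test compound added in DMSO. Conjugated diene hydroperoxide formation was followed as the rise in absorbance at 234 nm at 37 °C. The control contained the same level of DMSO without antioxidant.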

[5] = Antioxidant activity assessed as inhibition of AAPH-induced linoleic acid peroxidation by UV spectrophotometric analysis; summary of the method: as §2

SMILES: N/C(=N\O)c1ccccn1
- Activity [1]: 11%
- inhibition [2]: 81%
- Activity [3]: 14%
- inhibition [4]: inactive

SMILES: N/C(=N\OS(=O)(=O)c1ccccc1)c1ccc([N+](=O)[O-])cc1
- Activity [1]: 4%
- inhibition [2]: 34%
- Activity [3]: 8.4%
- inhibition [4]: 5%

SMILES: N/C(=N\OS(=O)(=O)c1ccc([N+](=O)[O-])cc1)c1cccnc1
- IC50 [5]: 85 µM
- Activity [1]: 8%
- inhibition [2]: 18%
- Activity [3]: 11%

SMILES: Cc1c(C)c2c(c(C)c1O)CCC(C)(C(=O)O)O2 (stereo unspecified) [TROLOX]
- IC50 [5]: 55 µM
- inhibition [2]: 88%

SMILES: CCCS(=O)(=O)O/N=C(\N)c1ccccn1
- Activity [1]: 6%
- inhibition [2]: 83%
- Activity [3]: 1%
- inhibition [4]: inactive

SMILES: CCCS(=O)(=O)O/N=C(\N)c1ccncc1
- Activity [1]: inactive
- inhibition [2]: 66%
- Activity [3]: 4%
- inhibition [4]: inactive

SMILES: NC(=NOS(=O)(=O)c1ccc([N+](=O)[O-])cc1)c1ccncc1
- Activity [1]: 13%
- inhibition [2]: 0%
- Activity [3]: 20%
- inhibition [4]: 49%

SMILES: CCCCCCCCCCS(=O)(=O)O/N=C(\N)c1ccncc1
- Activity [1]: 14%
- inhibition [2]: 70%
- Activity [3]: 21%
- inhibition [4]: 28%

SMILES: CCCCCCCCCCS(=O)(=O)O/N=C(\N)c1cccnc1
- Activity [1]: 20%
- inhibition [2]: 72%
- Activity [3]: 24%
- inhibition [4]: 33%

SMILES: CCCS(=O)(=O)O/N=C(\N)c1cccnc1
- Activity [1]: 23%
- inhibition [2]: 63%
- Activity [3]: 27%
- inhibition [4]: 16%

SMILES: N/C(=N\O)c1cccnc1
- Activity [1]: 12%
- inhibition [2]: 60%
- Activity [3]: 15%
- inhibition [4]: inactive

SMILES: CC(Cc1ccc(O)c(O)c1)C(C)Cc1ccc(O)c(O)c1 (stereo unspecified)
- Activity [1]: 77%
- Activity [3]: 81%

SMILES: Cc1ccc(S(=O)(=O)O/N=C(\N)c2cccnc2)cc1
- Activity [1]: 34%
- inhibition [2]: 95%
- Activity [3]: 41%
- inhibition [4]: 43%

SMILES: CCCCCCCCCCS(=O)(=O)O/N=C(\N)c1ccc([N+](=O)[O-])cc1
- Activity [1]: 3%
- inhibition [2]: 48%
- Activity [3]: 12%
- inhibition [4]: inactive

SMILES: N/C(=N\OS(=O)(=O)c1ccc([N+](=O)[O-])cc1)c1ccc([N+](=O)[O-])cc1
- IC50 [5]: 66.5 µM
- Activity [1]: 34%
- inhibition [2]: inactive
- Activity [3]: 38%

SMILES: Cc1ccc(S(=O)(=O)O/N=C(\N)c2ccccn2)cc1
- IC50 [5]: 80 µM
- Activity [1]: 5%
- inhibition [2]: 72%
- Activity [3]: 4%

SMILES: CCCCCCCCCCCCCCCCS(=O)(=O)O/N=C(\N)c1cccnc1
- IC50 [5]: 70 µM
- Activity [1]: 7%
- inhibition [2]: 69%
- Activity [3]: 16%

SMILES: CCCCCCCCCCCCCCCCS(=O)(=O)O/N=C(\N)c1ccc([N+](=O)[O-])cc1
- Activity [1]: 21%
- inhibition [2]: 100%
- Activity [3]: 24%
- inhibition [4]: 3%

SMILES: CCCS(=O)(=O)O/N=C(\N)c1ccc([N+](=O)[O-])cc1
- Activity [1]: 10%
- inhibition [2]: 75%
- Activity [3]: 19%
- inhibition [4]: 22%

SMILES: N=C(NOS(=O)(=O)c1ccccc1)c1cccnc1
- Activity [1]: 24%
- inhibition [2]: 28%
- Activity [3]: 25%
- inhibition [4]: 21%

SMILES: CCCCCCCCCCCCCCCCS(=O)(=O)O/N=C(\N)c1ccccn1
- Activity [1]: 4%
- inhibition [2]: inactive
- Activity [3]: 1%
- inhibition [4]: 21%

SMILES: N=C(NOS(=O)(=O)c1ccccc1)c1ccccn1
- Activity [1]: 4%
- inhibition [2]: 32%
- Activity [3]: inactive
- inhibition [4]: 30%

SMILES: N=C(NOS(=O)(=O)c1ccccc1)c1ccncc1
- Activity [1]: 2%
- inhibition [2]: 44%
- Activity [3]: 11%
- inhibition [4]: 22%

SMILES: CCCCCCCCCCS(=O)(=O)O/N=C(\N)c1ccccn1
- Activity [1]: 11%
- inhibition [2]: 79%
- Activity [3]: 10%
- inhibition [4]: 46%

SMILES: N/C(=N\O)c1ccc([N+](=O)[O-])cc1
- Activity [1]: 3%
- inhibition [2]: 85%
- Activity [3]: 4%
- inhibition [4]: 41%

SMILES: Cc1ccc(S(=O)(=O)O/N=C(\N)c2ccncc2)cc1
- Activity [1]: inactive
- inhibition [2]: 32%
- Activity [3]: inactive
- inhibition [4]: inactive

SMILES: NC(=NO)c1ccncc1
- Activity [1]: 3%
- inhibition [2]: 87%
- Activity [3]: 7%
- inhibition [4]: inactive

SMILES: CCCCCCCCCCCCCCCCS(=O)(=O)O/N=C(\N)c1ccncc1
- Activity [1]: 14%
- inhibition [2]: inactive
- Activity [3]: 21%
- inhibition [4]: 12%

SMILES: Cc1ccc(S(=O)(=O)O/N=C(\N)c2ccc([N+](=O)[O-])cc2)cc1
- Activity [1]: 10%
- inhibition [2]: 78%
- Activity [3]: 11%
- inhibition [4]: 25%

SMILES: N/C(=N\OS(=O)(=O)c1ccc([N+](=O)[O-])cc1)c1ccccn1
- IC50 [5]: 72 µM
- Activity [1]: 32%
- inhibition [2]: 98%
- Activity [3]: 32%
